Several values for one entry are separate records, joined by “and”; a condition that tells them apart may be missing. Identical values can stand only once.
Tests used:
[1] = target: C146S-dUMP complex (Escherichia coli, UniProt P0A884, C146S); format: binding, E. coli; details: 5 °C
[2] = target: T1, C146S TSase (Escherichia coli, UniProt P0A884, C146S); experiment: ITC of dUMP binding to C146S TSase; parameters: species or system E. coli
[3] = target: T2, wild-type TSase (Escherichia coli, UniProt P0A884); parameters: species or system E. coli
T2 sequence (P0A884 whole entry): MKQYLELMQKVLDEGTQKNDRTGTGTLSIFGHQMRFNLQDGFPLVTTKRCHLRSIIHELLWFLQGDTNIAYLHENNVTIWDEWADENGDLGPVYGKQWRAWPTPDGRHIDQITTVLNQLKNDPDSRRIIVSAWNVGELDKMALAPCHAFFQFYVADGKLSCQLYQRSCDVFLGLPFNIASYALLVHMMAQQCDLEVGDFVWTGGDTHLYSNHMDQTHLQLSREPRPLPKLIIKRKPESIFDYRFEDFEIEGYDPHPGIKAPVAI
Summary of the method: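 1H-13C HSQC of wild-type TSase with dUMP bound, U-[2H,13C,15N] ILV-methyl labelled (Ile δ1 only; Leu/Val one methyl protonated). Fraction of the covalently bound state taken from the relative intensities of its assigned resonances. Forward covalent-bond formation rate calculated from that fraction and a prior literature bond-breakage rate (H5 solvent exchange, 0.01 min−1, similar pH and temperature).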

[4] = system: TSase (wild-type and C146S); parameters: species or system E. coli
[5] = target: T2, wild-type TSase; details: ITC; cited from earlier work
[6] = target: T1, C146S TSase; details: cited from earlier work
[7] = C146S relative to wild-type, 25 °C

T1 sequence (P0A884 whole entry C146S): as the sequence (P0A884 whole entry) above, with C146S counted along it
C146S-dUMP complex, sequence (P0A884 whole entry C146S, one chain of several): as the sequence (P0A884 whole entry) above, with C146S counted along it

## Cc1nc2ccc(CN(C)c3ccc(C(=O)N[C@@H](CCC(=O)O)C(=O)O)s3)cc2c(=O)[nH]1 [Raltitrexed]
[1]
  cooperativity ρ: 1.3 ± 0.3

## O=c1ccn([C@H]2C[C@H](O)[C@@H](COP(=O)(O)O)O2)c(=O)[nH]1 [dUMP]
[2]; [7]
  fold weaker dUMP binding: 18 fold and 20 fold
  ΔΔG°bind penalty for formation of the dUMP complex: 1.7 kcal/mol
[2]; C146S vs wild-type
  change in TΔS° per binding event: ~1 kcal/mol
  sum of calorimetric TΔΔS° values for both binding events: -1.7 kcal/mol
[3]; wild-type dUMP complex, from resonance intensities
  fraction of covalently bound state: 19% and ~20%
[4]; scaled to probes in the dimer, C146S vs wild-type
  total TΔΔS°conf associated with binding both dUMP molecules: -2.08 ± 0.18 kcal/mol
[4]; wild-type TSase
  ΔS°conf opposing binding of each dUMP molecule: ~1 kcal/mol
[5]
  change in protonation state on binding (loss of proton per binding event): less than 0.1 proton
[6]
  fold weaker KD of C146S for dUMP than wild-type: ~2 fold

## O=c1[nH]c(=O)n([C@H]2C[C@H](O)[C@@H](COP(=O)(O)O)O2)cc1F [5F-dUMP]
[3]; wild-type TSase complex
  population of the minor (covalent) state relative to dUMP complex: significantly increased

— article PMC5604227 (Biochemistry, 2016)
